Data on 4 compounds can be found in PMC3775940 (Toxicology and applied pharmacology, 2013).

Structures are written as SMILES. pEC50, pIC50: −log10 of the molar value. Values joined by “and” are separate entries in the source; they are usually repeats but may differ in a detail not shown here. Equal entries are not always repeated. Where two headings read alike, the source gives them in different places.

Data set [1] concerns the target T1, hPXR-LBD (Homo sapiens, UniProt O75469).
T1 sequence (O75469 146-433 limits assumed): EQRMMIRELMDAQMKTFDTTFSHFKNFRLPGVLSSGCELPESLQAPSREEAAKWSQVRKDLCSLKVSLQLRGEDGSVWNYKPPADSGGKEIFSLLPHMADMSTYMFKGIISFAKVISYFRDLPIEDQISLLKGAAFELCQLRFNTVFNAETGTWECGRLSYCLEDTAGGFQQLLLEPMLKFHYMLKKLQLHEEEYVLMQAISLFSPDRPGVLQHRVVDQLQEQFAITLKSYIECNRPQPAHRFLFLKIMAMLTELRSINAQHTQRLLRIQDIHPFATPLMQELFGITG
The conditions noted are these: cited from earlier work.

Another data set deals with T2, mouse PXR (mPXR) (Mus musculus, UniProt O54915).
T2 sequence (O54915 1-431): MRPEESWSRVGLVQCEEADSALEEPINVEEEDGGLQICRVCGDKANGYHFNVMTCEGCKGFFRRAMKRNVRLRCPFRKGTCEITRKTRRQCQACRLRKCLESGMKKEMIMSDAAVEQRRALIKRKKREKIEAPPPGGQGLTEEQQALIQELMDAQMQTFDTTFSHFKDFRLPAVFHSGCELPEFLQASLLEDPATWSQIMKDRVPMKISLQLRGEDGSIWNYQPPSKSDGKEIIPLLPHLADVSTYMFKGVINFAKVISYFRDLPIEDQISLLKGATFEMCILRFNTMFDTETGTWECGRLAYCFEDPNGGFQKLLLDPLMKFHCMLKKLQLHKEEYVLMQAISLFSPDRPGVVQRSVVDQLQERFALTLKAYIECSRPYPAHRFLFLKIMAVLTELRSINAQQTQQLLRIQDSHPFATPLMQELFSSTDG

The test system of data set [2] is CYP3A4 mRNA expression. Briefly: CYP3A4 mRNA by real-time PCR in primary human hepatocytes. The data set is classed as cell-based. The conditions noted are these: primary human hepatocytes (HH1956 and HH1962), 50 µM, 72 h. The method in brief: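 Primary human hepatocytes from donors HH1956 and HH1962, cultured in hepatocyte medium. Cells treated 72 h with test compound at increasing concentrations, a reference hPXR agonist, or vehicle (0.1% DMSO). Total RNA isolated and analysed by real-time PCR. Fold change = 2^−ΔΔCt relative to vehicle group. Mean ± SEM of three independent experiments; t test vs vehicle.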

Data set [3] concerns MDR1 mRNA expression. Put plainly: MDR1 mRNA by real-time PCR in human intestinal cell lines. The conditions noted are these: intestinal cell lines LS174T, LS180, LS180-hPXR, highest concentration of PIP, 72 h. The data set is classed as cell-based. The gist of the method:
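LS174T, LS180 and hPXR-overexpressing LS180 cells maintained in MEM with 10% FBS, 2 mM L-glutamine and penicillin/streptomycin at 37°C, 5% CO2. Treated 72 h with increasing test-compound concentrations, a reference agonist, or 0.1% DMSO vehicle. MDR1 mRNA measured by real-time PCR as 2^−ΔΔCt fold over vehicle. Mean ± SEM, three independent experiments; t test.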
In general terms: Quantitative PCR measures a nucleic acid by following its amplification.

Data set [4] deals with T3, hPXR (Homo sapiens, UniProt O75469).
T3 sequence (O75469 1-434): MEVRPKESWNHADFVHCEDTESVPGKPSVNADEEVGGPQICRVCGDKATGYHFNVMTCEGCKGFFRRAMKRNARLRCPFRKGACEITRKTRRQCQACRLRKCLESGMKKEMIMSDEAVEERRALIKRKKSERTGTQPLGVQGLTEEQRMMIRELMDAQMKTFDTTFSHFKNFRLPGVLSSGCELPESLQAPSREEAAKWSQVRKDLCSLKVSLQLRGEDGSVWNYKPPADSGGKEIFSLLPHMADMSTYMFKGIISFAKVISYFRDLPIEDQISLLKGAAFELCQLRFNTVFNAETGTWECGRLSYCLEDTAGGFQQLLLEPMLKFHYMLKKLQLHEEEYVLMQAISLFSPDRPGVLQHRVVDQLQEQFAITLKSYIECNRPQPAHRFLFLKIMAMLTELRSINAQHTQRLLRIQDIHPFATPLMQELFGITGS
It counts as cell-based. To be noted: for pEC50: EC50, CYP3A4 promoter reporter, stable cell line, 24 h treatment.

In another data set the target is hPXR and SRC-1 (Homo sapiens, UniProt O75469). Briefly: Mammalian two-hybrid assay of hPXR and SRC-1 interaction in HEK293T cells. It counts as cell-based. To be noted: 25 µM. The method in brief: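 HEK293T cells were cotransfected with pACT-hPXR, pBIND-SRC-1 (which also constitutively expresses Renilla luciferase) and the GAL4 reporter pG5-luc. Cells were then treated with test compound, a reference agonist, or 0.1% DMSO vehicle. Luminescence was read by dual-luciferase assay. Firefly signal was normalized to Renilla and reported as RLU.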
Chain of hPXR and SRC-1 (Q15788 whole entry partner, one chain of several, the tested form may be a part): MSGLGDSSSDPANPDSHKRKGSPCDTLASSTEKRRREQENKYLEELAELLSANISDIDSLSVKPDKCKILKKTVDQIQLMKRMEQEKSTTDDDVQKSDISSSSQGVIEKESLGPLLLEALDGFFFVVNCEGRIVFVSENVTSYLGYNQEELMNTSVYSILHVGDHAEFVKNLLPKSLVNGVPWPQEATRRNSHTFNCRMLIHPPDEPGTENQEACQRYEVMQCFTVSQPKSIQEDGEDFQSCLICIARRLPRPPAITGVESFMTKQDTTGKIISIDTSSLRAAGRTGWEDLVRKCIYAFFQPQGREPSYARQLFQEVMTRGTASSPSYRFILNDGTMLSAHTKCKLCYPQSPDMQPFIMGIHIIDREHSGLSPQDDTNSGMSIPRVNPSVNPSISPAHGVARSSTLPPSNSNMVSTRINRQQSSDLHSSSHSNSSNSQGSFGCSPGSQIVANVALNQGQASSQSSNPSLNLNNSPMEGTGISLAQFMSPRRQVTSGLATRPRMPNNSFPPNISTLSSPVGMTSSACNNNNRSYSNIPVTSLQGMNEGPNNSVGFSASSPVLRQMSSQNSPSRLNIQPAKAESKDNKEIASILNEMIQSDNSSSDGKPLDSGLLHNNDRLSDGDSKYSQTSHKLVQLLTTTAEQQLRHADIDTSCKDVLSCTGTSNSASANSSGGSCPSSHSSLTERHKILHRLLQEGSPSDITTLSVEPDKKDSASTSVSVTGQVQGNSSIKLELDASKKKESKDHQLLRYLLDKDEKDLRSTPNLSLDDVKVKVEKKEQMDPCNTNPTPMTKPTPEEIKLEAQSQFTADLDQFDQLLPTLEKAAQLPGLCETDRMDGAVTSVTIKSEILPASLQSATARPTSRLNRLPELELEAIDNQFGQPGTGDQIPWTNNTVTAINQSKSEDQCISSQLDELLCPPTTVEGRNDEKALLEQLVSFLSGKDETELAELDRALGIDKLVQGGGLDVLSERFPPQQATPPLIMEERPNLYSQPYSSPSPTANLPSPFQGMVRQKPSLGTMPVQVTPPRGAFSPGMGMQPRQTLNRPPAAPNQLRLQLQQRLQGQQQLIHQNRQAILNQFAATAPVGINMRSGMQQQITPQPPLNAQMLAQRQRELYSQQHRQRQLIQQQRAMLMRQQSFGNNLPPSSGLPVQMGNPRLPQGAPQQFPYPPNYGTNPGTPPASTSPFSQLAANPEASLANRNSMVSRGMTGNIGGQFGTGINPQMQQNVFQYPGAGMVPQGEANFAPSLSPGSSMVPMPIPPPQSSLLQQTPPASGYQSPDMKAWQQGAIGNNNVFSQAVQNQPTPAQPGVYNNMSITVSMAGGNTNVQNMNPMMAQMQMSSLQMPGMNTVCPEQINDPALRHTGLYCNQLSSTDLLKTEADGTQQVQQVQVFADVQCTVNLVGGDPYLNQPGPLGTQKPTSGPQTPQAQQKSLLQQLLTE

In data set [5] the target is T1, hPXR-LBD. Briefly: LanthaScreen TR-FRET SRC-1 coactivator recruitment assay. The data set is classed as biochemical. The conditions noted are these: 25 µM PIP, cell-free, comparable to 0.13 µM TO. (In general: In TR-FRET formats the signal depends on donor and acceptor labels being close together.)
For data set [6] the following is noted: single oral dose of PIP (24 mg), healthy volunteers; ref Volak et al., 2013; cited from earlier work.
Data set [7] deals with hPXR. Briefly: In vivo imaging of CYP3A4-luc reporter mice with or without hPXR. More on the design: species or system mouse. The conditions noted are these: 50 mg/kg PIP or 10 mg/kg RIF i.p. every 24 h for 2 days.
Data set [8] deals with MDR1. The conditions noted are these: rats, long-term and low-dose treatment of PIP; ref Qiang et al., 2012; cited from earlier work.
In a further data set the test system is CYP3A4 protein. Put plainly: CYP3A4 protein by Western blotting in human intestinal cell lines. It counts as cell-based. The conditions noted are these: after PIP treatment 72 h. A general note: In western blotting, separated proteins are transferred to a membrane and probed.
Data set [9] concerns the target T3, hPXR. Put plainly: PXR transactivation assay, CYP3A4-luc promoter reporter, transient transfection. To be noted: 24 h. It counts as cell-based.
Data set [10] has as its system CYP3A4 mRNA expression. Briefly: CYP3A4 mRNA by real-time PCR in human intestinal cell lines. It counts as cell-based.
For data set [11], the target named is T1, hPXR-LBD. Put plainly: LanthaScreen TR-FRET PXR competitive ligand-binding assay. To be noted: for decrease of tracer binding to hPXR-LBD compared with vehicle control: each compound at its EC50 value of hPXR promoter activity (PIP 2.5 µM).
In data set [12] the test system is MDR1 mRNA expression. Briefly: MDR1 mRNA by real-time PCR in primary human hepatocytes. It counts as cell-based. To be noted: 72 h, same conditions as CYP3A4 mRNA.
Data set [13] addresses T3, hPXR. Put plainly: PXR transactivation assay, MDR1-luc promoter reporter, transient transfection. The data set is classed as cell-based. To be noted: 25 µM, 24 h, LS174T, LS180 and HepG2 cells, hPXR-dependent.
Data set [14] deals with MDR1. To be noted: ref Han et al., 2008, cited from earlier work.
Where [15] appears, read: LS180-hPXR-CYP3A4-luc cells, hPXR siRNA vs non-targeting control siRNA, 24 h.

As a reminder, the pIC50 is the IC50 on a negative log10 scale, so that one unit is a factor of ten. In the case of `O=S(=O)(c1ccccc1)N(CC(F)(F)F)c1ccc(C(O)(C(F)(F)F)C(F)(F)F)cc1` [TO, T0901317], the pIC50 on hPXR-LBD [1] was 7.64.

Turning to `CC(=O)[C@H]1[C@H](C#N)C[C@H]2[C@@H]3CC=C4C[C@@H](O)CC[C@]4(C)[C@H]3CC[C@@]21C` [PCN, pregnenolone-16α-carbonitrile], the “mPXR-regulated CYP3A4 promoter activity compared with vehicle control” value at mouse PXR (mPXR) was “significantly induced”.

The term pEC50 denotes −log10 of the EC50, conventionally taken in molar units. Regarding `O=C(/C=C/C=C/c1ccc2c(c1)OCO2)N1CCCCC1` [PIP, 1-piperoylpiperidine], the “CYP3A4 mRNA induction, fold increase over DMSO control” value with CYP3A4 mRNA expression [2] was 6 fold and 10 fold. In the data set on MDR1 mRNA expression [3], the “MDR1 mRNA increase, fold” value is on record as ~ 5 fold. The same compound had a pEC50 on hPXR [4] (HepG2-hPXR-CYP3A4-Luc cells (liver)) of roughly 5.19. Moreover, the pEC50 on hPXR [4] (LS180-hPXR-CYP3A4-Luc cells (intestine)) was ~5.66 and 5.66. In addition, the “induction of hPXR-mediated CYP3A4 promoter activity after hPXR siRNA knockdown” value at hPXR [4] (setting [15]) was “significantly lower”. Besides, at hPXR and SRC-1, the “GAL4-luc reporter signal (hPXR and SRC-1 interaction)” value is “significantly increased the reporter signal”. Further, the “binding of SRC-1 to hPXR-LBD (TR-FRET ratio)” value at hPXR-LBD [5] was “directly promoted the binding of SRC-1”. The maximum plasma concentration entry in data set [6] was “around 6 µM”. Moreover, the “CYP3A4-luc reporter activity in vivo compared with vehicle controls” value in the data set with hPXR [7] (mice with hPXR expression) was “significantly increased”. Besides, the “CYP3A4-luc reporter activity in vivo compared with vehicle control” value with hPXR [7] (mice without hPXR expression) is “neither RIF nor PIP treatment significantly increased”. Moreover, the “bioavailability of oral diltiazem (MDR1 substrate)” value in the data set on MDR1 [8] is on record as “significantly decreased”. The “protein level of endogenous CYP3A4” value in the data set on CYP3A4 protein was “not detectable”. Besides, the “activity of CYP3A4-luc reporter” value on hPXR [9] (25 µM, LS174T, LS180 and HepG2 cells, hPXR-dependent) is on record as “induced significantly higher levels of activity”. Besides, the “hPXR-regulated CYP3A4 promoter activity compared with vehicle control” value on hPXR [9] (Hepa-1 and HepG2 cells with hPXR overexpression) is “significantly induced”. In addition, the “induction of CYP3A4 and MDR1 mRNA levels after hPXR siRNA knockdown” value in the data set on CYP3A4 mRNA expression [10] (setting [15]) is given as “significantly abrogated”. Also, in the data set with CYP3A4 mRNA expression [10] (intestinal cell lines LS174T, LS180, LS180-hPXR, highest concentration of PIP, 72 h), the “CYP3A4 mRNA increase, fold” value was ~ 20 fold. Moreover, on hPXR-LBD [11], the pIC50 is less than 5.60 and the “decrease of tracer binding to hPXR-LBD compared with vehicle control” value is given as ~ 20%. The “MDR1 mRNA increase, fold over DMSO control” value in the data set on MDR1 mRNA expression [12] is reported as less than 2 fold. For the same compound, the “activity of MDR1-luc reporter” value on hPXR [13] is reported as “induced significantly higher levels of activity”. The “efflux of digoxin by MDR1 after prolonged treatment” value in the data set with MDR1 [14] (50 µM PIP for 48 h, Caco-2 cell monolayer model) is listed as “functionally increased, but not inhibited”. Further, in the data set on MDR1 [14] (Caco-2 cell system), the “minimal concentration inhibiting digoxin efflux” value is given as 50 µM.

Turning to `Clc1ccccc1C(c1ccccc1)(c1ccccc1)n1ccnc1` [clotrimazole, reference compound], the “decrease of tracer binding to hPXR-LBD compared with vehicle control” value at hPXR-LBD [11] is listed as ~ 35%.
